The record followed here is ChEMBL document CHEMBL5038671, “Hydrophobic Tagging-Induced Degradation of PDEδ in Colon Cancer Cells” (ACS Med Chem Lett, 2022).

One test deals with HCT-116. In words: Antiproliferative activity against human HCT-116 cells assessed as cell growth inhibition and measured after 72 hrs by CCK8 assay. The note with it: HCT-116, 72 h. Background: Tetrazolium assays rely on reduction of a dye to a coloured formazan, in cell work by metabolically active cells.
The subject of test [1] is SW480. The test can be described thus: Antiproliferative activity against human SW480 cells assessed as apoptosis induction at 30 uM measured for 24 hrs by Annexin V-FITC/PI staining based flow cytometry analysis (reference value: 46%). The class given is functional. On the technique in general: A flow cytometer gives signals particle by particle.
Test [2] deals with SW480. In words: Antiproliferative activity against human SW480 cells assessed as cell growth inhibition and measured after 72 hrs by CCK8 assay. The note with it: SW480, 72 h.
Test [3] concerns SW480. In words: Down regulation of p-ERK expression in human SW480 cells measured for 24 hrs by western blot analysis. Format: functional, cell-based. The essentials: (§1)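 PDEδ downstream proteins examined in SW480 cells treated 24 h, by Western blot; blots repeated at least three times, bar graphs as mean ± SD.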
(A western blot detects proteins with antibodies after separation by electrophoresis.)

Test [4] concerns SW480. The test can be described thus: Antiproliferative activity against human SW480 cells assessed as apoptosis induction at 40 uM measured for 24 hrs by Annexin V-FITC/PI staining based flow cytometry analysis (reference value: 46%). Format: functional.
Test [5] concerns SW480. The test can be described thus: Down regulation of p-Akt expression in human SW480 cells measured for 24 hrs by western blot analysis. Format: functional, cell-based. A digest of the protocol:
as §1

In test [6] the target is Retinal rod rhodopsin-sensitive cGMP 3',5'-cyclic phosphodiesterase subunit delta (Homo sapiens, UniProt O43924). In words: Binding affinity to PDE delta (unknown origin) assessed as dissociation constant measured after 2 hrs by fluorescence polarization assay.
Test [7] relates to SW480. In words: Antiproliferative activity against human SW480 cells assessed as apoptosis induction at 50 uM measured for 24 hrs by Annexin V-FITC/PI staining based flow cytometry analysis (reference value: 46%). Format: functional.

Each structure is given as a SMILES string. Some results are limits rather than exact numbers.

Retinal rod rhodopsin-sensitive cGMP 3',5'-cyclic phosphodiesterase subunit delta, sequence (O43924 whole entry): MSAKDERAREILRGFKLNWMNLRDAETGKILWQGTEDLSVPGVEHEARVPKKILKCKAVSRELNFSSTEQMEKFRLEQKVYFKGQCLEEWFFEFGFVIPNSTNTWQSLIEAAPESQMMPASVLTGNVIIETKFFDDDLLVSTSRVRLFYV

As to `Cc1ccc(-n2nc3c(=O)n(CCCC(=O)NCCCCCCNC(=O)CC45CC6CC(CC(C6)C4)C5)nc(C)c3c2C)cc1`, the half-inhibitory concentration (IC50) in the test with HCT-116 is 7.7 µM; with SW480 [2], 4.8 µM. For the same compound, the Activity with SW480 [1] was 15.23%; in the test with SW480 [3] it was “Dose-Dependent Effect”; in the test with SW480 [4], 83.67%; in the test with SW480 [5], “Dose-Dependent Effect”.
As for `Cc1ccc(-n2nc3c(=O)n(CCCC(=O)NCCCC(=O)NCC45CC6CC(CC(C6)C4)C5)nc(C)c3c2C)cc1`, the IC50 was 11.4 µM with HCT-116 and 8 µM in the test with SW480 [2].
For `Cc1ccc(-n2nc3c(=O)n(CCCC(=O)NCCc4ccc(NC(=O)CCCCCC(=O)NCC56CC7CC(CC(C7)C5)C6)cc4)nc(C)c3c2C)cc1`, in that order: more than 100 µM and more than 100 µM.
For the compound `Cc1ccc(-n2nc3c(=O)n(CCCC(=O)NCCc4ccc(NC(=O)CCCCCCCCCC(=O)NCC56CC7CC(CC(C7)C5)C6)cc4)nc(C)c3c2C)cc1`, the half-inhibitory concentration (IC50) in the test on HCT-116 is more than 100 µM; with SW480 [2], 14 µM. For the same compound, the Ki in test [6] was more than 1000 nM.
For the compound `Cc1ccc(-n2nc3c(=O)n(CCCC(=O)NCCCCNC(=O)CC45CC6CC(CC(C6)C4)C5)nc(C)c3c2C)cc1`, the IC50 was found to be 50.7 µM in the test on HCT-116 and 7 µM in the test with SW480 [2].
Consider `Cc1ccc(-n2nc3c(=O)n(CCCC(=O)NCC45CC6CC(CC(C6)C4)C5)nc(C)c3c2C)cc1`, for which the IC50 with HCT-116 and in the test on SW480 [2] was more than 100 µM in each case.
As to `Cc1ccc(-n2nc3c(=O)n(CCCC(=O)NC45CC6CC(CC(C6)C4)C5)nc(C)c3c2C)cc1`, the IC50 in the test on HCT-116 and in the test with SW480 [2] was more than 100 µM throughout.
Consider `Cc1ccc(-n2nc3c(=O)n(CCCC(=O)NCCOCCOCCNC(=O)CC45CC6CC(CC(C6)C4)C5)nc(C)c3c2C)cc1`, for which the IC50 with HCT-116 came to 18.5 µM; in the test on SW480 [2], 5.4 µM.
Turning to `Cc1ccc(-n2nc3c(=O)n(CCCC(=O)NCC(C)c4ccccc4)nc(C)c3c2C)cc1` (centres undefined), the results for the IC50 with HCT-116 and in the test on SW480 [2] were 82.4 µM and 18.3 µM, respectively. In the test on SW480 [7], the Activity came to 5.4%.
As to `Cc1ccc(-n2nc3c(=O)n(CCCC(=O)NCCNC(=O)CC45CC6CC(CC(C6)C4)C5)nc(C)c3c2C)cc1`, the IC50 came out at 20.4 µM in the test on HCT-116 and 10 µM in the test with SW480 [2].
In the same order, the values of `Cc1ccc(-n2nc3c(=O)n(CCCC(=O)NCCCCCC(=O)NCC45CC6CC(CC(C6)C4)C5)nc(C)c3c2C)cc1` are 32.5 µM and more than 100 µM.
In the same order, the values of `Cc1ccc(-n2nc3c(=O)n(CCCC(=O)NCCCCCCCCNC(=O)CC45CC6CC(CC(C6)C4)C5)nc(C)c3c2C)cc1` are 17.7 µM and 5.6 µM.
In the same order, the values of `Cc1ccc(-n2nc3c(=O)n(CCCC(=O)NCCc4ccc(NC(=O)CCCCCCNC(=O)CC56CC7CC(CC(C7)C5)C6)cc4)nc(C)c3c2C)cc1` are more than 100 µM and more than 100 µM.
Consider `Cc1ccc(-n2nc3c(=O)n(CCCC(=O)NCCc4ccc(NC(=O)CCCC(=O)NCC56CC7CC(CC(C7)C5)C6)cc4)nc(C)c3c2C)cc1`, for which the IC50 is 39 µM with HCT-116 and 19.8 µM in the test with SW480 [2].

By IC50 is commonly meant the midpoint of a concentration-inhibition curve. The term Ki denotes the dissociation constant of the complex between target and ligand, obtained from inhibition or displacement.
